Results pooled from the literature.
Target: Casein kinase II subunit alpha' (CSNK2A2, Homo sapiens, UniProt P19784)

`CS(=O)(=O)c1cc(C2(NC(=O)c3cncc4c3cnn4-c3ccc(F)cc3)CC2)ccn1` has a remaining binding of 80% (cell-free assay; competition with immobilised ligand; 1 µM).
`CCN(CC)CCNC(=O)c1c(C)[nH]c(/C=C2\C(=O)Nc3ccc(F)cc32)c1C` gave an inhibition of -22% (enzyme activity; inhibitor; 0.3 µM).
`N#CCCc1ccc2c(c1)-c1[nH]c3ccc([N+](=O)[O-])cc3c1CC(=O)N2` gave a remaining signal of 92.9% (cell-free assay; 0.5 µM).
With `COc1cccc(CNC(=O)c2nc3scc(COCc4ccc(C(=O)O)cc4)c3c(=O)[nH]2)c1` the remaining binding was 79.4% (cell-free assay; competition with immobilised ligand; 1 µM).
The remaining activity of `CC(C)(C)c1nc(-c2cccc(NS(=O)(=O)c3c(F)cccc3F)c2F)c(-c2ccnc(N)n2)s1` is reported as 84% (enzyme activity; inhibitor; radiometric; 1 µM).
With `CCCOc1ccc([C@H]2[C@H](C(=O)O)[C@@H](c3ccc4c(c3)OCO4)CN2CC(=O)Nc2c(CC)cccc2CC)cc1` the remaining binding was 87% (cell-free assay; competition with immobilised ligand; 1 µM).
For `O=C1NC(=O)c2cc(Nc3ccc(F)cc3)c(Nc3ccc(F)cc3)cc21`, the remaining signal was 104% (cell-free assay; inhibitor; 0.5 µM).
For `Cc1cc(NC(=O)c2cccc3cc(-c4cccc5[nH]nc(N)c45)ccc23)ccc1F`, the activity vs control was 109% (enzyme activity; inhibitor; 0.1 µM).
With `CCS(=O)(=O)c1cc2cc(C[C@](O)(CC(C)(C)c3ccc(F)cc3C(N)=O)C(F)(F)F)[nH]c2cn1` the remaining binding was 92% (cell-free assay; competition with immobilised ligand; 1 µM).
`Cc1cnc(NC2CCOCC2)nc1-n1cnc(C(=O)NC(CN)c2cc(F)cc(Cl)c2)c1` (stereo not drawn) gave a remaining activity of 97% (enzyme activity; inhibitor; radiometric; 1 µM).
`Cn1cnc(Br)c1C1=CN(c2ncnc3[nH]cnc23)CCS1` has an inhibition of 19.7% (enzyme activity; inhibitor; radiometric; 50 nM).
`CNC(=O)c1cc(Oc2ccc(NC(=O)Nc3ccc(Cl)c(C(F)(F)F)c3)cc2)ccn1` has an inhibition of -30% (enzyme activity; inhibitor; 10 µM).
`Nc1ncnc2occ(-c3ccc(NC(=O)Nc4cc(C(F)(F)F)ccc4F)cc3)c12` gave a remaining activity of 41% (enzyme activity; inhibitor; 20 µM).
With `C=CC(=O)Nc1cc(Nc2nccc(Nc3cc(Cl)c(F)cc3C(C)(C)O)n2)c(OC)cc1N1CC[C@@H](N(C)C)C1` the inhibition was -6% (enzyme activity; inhibitor; 1 µM).
`Cc1ccc(Nc2nccc(N(C)c3ccc4c(C)n(C)nc4c3)n2)cc1S(N)(=O)=O` gave an inhibition of -13% (enzyme activity; inhibitor; 0.3 µM).
`O=C(Nc1cnn(-c2csc(C(=O)NC3COC3)c2)c1)Nc1c(F)cccc1Cl` gave a remaining activity of 96.6% (enzyme activity; inhibitor; 5 µM).
For `O=C(Nc1cccnn1)N1CCC(=Cc2cccc(Oc3ccc(C(F)(F)F)cn3)c2)CC1`, the remaining binding was 100% (cell-free assay; competition with immobilised ligand; 1 µM).
`CCCOc1ccc(OC)c(F)c1C(=O)c1ccc(C(=O)N[C@@H]2CNC[C@H]2NC(=O)c2ccc3[nH]ncc3c2)cc1` has a remaining activity of 93% (enzyme activity; inhibitor; 10 µM).
For `CC(C)(O)[C@H]1CC[C@H](Nc2ccc3ncc(-c4cccc(C(F)(F)F)c4)n3n2)CC1`, the remaining activity was 73.6% (enzyme activity; inhibitor; 1 µM).
For `COc1cc2ncnc(Nc3ccc(Oc4ccccc4)c(C)c3C)c2cc1OC`, the inhibition was -1% (enzyme activity; inhibitor; 1 µM).
`CN(C)C(=O)Cn1cc(-c2nc([C@@](C)(c3ccc(-c4cnc(N)nc4)cc3)C3CC3)no2)cn1` has a remaining binding of 90% (cell-free assay; competition with immobilised ligand; 1 µM).
`c1ccc(CNc2nc(N3CCOc4ccccc43)nc3c2CCCC3)cc1` has an inhibition of -34.4% (target engagement in cells; inhibitor; chemoproteomics; 20 mM).
The remaining binding of `O=C(NCCCC1CCCCC1)c1ccc(CNC(=O)c2cnn(-c3ccccc3)c2C(F)(F)F)cc1` is reported as 88% (cell-free assay; competition with immobilised ligand; 0.1 µM).
`Cc1ccc(C(=O)Nc2ccc(CN3CCN(C)CC3)c(C(F)(F)F)c2)cc1C#Cc1cnc2cccnn12` gave a remaining activity of 94% (enzyme activity; inhibitor; 23.5 nM).
